Experimental data taken from ChEMBL document CHEMBL5131562, “1,3-Dioxane-Linked Novel Bacterial Topoisomerase Inhibitors: Expanding Structural Diversity and the Antibacterial Spectrum” (ACS Med Chem Lett, 2022).
Converted amounts (≈) assume the structure as drawn.

Assays:
Neisseria gonorrhoeae [1] = assay: Antimicrobial activity against wild type Neisseria gonorrhoeae ATCC 49226 incubated for 20 to 24 hrs by CLSI protocol based broth microdilution method; assay type: functional; details: time 20-24 hrs
Neisseria gonorrhoeae [2] = assay: Antimicrobial activity against wild type Neisseria gonorrhoeae Y strain harbouring type 2 topoisomerase GyrA S91F, D95G and ParC S87R mutant incubated for 20 to 24 hrs by CLSI protocol based broth microdilution method; assay type: functional; details: time 20-24 hrs
Neisseria gonorrhoeae [3] = assay: Antimicrobial activity against wild type Neisseria gonorrhoeae V strain harbouring type 2 topoisomerase GyrA S91F, D95G and ParC S87R mutant incubated for 20 to 24 hrs by CLSI protocol based broth microdilution method; assay type: functional; details: time 20-24 hrs
Staphylococcus aureus [4] = assay: Antibacterial activity against Staphylococcus aureus harbouring GyrA D83N mutant by CLSI method; assay type: functional
Staphylococcus aureus [5] = assay: Antibacterial activity against cystic fibrosis isolate Staphylococcus aureus by CLSI method; assay type: functional
[6] = biological target: Voltage-gated inwardly rectifying potassium channel KCNH2 (Homo sapiens, UniProt Q12809); assay: Inhibition of hERG cardiac ion channel; assay type: toxicity
In short: (§1)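 hERG channel inhibition was run by a contract lab. […] Determinations were made in duplicate or triplicate (n = 2 or 3).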

Staphylococcus aureus [7] = assay: Selectivity ratio of IC50 for inhibition of Staphylococcus aureus DNA topoisomerase 4 decatenation activity to IC50 for inhibition of Staphylococcus aureus DNA gyrase supercoiling activity
Neisseria gonorrhoeae [8] = assay: Antimicrobial activity against Neisseria gonorrhoeae G strain harbouring type 2 topoisomerase GyrA S91F and ParE G410V mutant incubated for 20 to 24 hrs by CLSI protocol based broth microdilution method; assay type: functional; details: time 20-24 hrs
Topoisomerase IV = Topoisomerase IV (Staphylococcus aureus, UniProt P0C1S7+P0C1U9); assay: Inhibition of Staphylococcus aureus DNA topoisomerase 4 decatenation activity using kDNA as substrate incubated for 10 to 20 min by ethidium bromide/bromophenol blue staining based agarose gel electrophoresis analysis; assay type: protein-complex assay
Neisseria gonorrhoeae [9] = assay: Antimicrobial activity against Neisseria gonorrhoeae K strain harbouring type 2 topoisomerase GyrA S91F, D95N and ParC S87R, S88P mutant incubated for 20 to 24 hrs by CLSI protocol based broth microdilution method; assay type: functional; details: time 20-24 hrs
[10] = Cytotoxicity activity against human K/VP.5 cells assessed as inhibition of cellular growth; assay type: toxicity, cell-based
In short: (§2)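 Human K562 leukemia cells were tested alongside K/VP.5, an etoposide-resistant clonal subline derived from them that has reduced levels of human topoisomerase IIα. Cell growth inhibition was expressed as an IC50.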

DNA gyrase = DNA gyrase (Staphylococcus aureus, UniProt P0A0K8+P20831); assay: Inhibition of Staphylococcus aureus DNA gyrase supercoiling activity incubated for 25 min by ethidium bromide/bromophenol blue staining based agarose gel electrophoresis analysis; assay type: protein-complex assay
Staphylococcus aureus [11] = assay: Antibacterial activity against methicillin-resistant Staphylococcus aureus USA300 by CLSI method; assay type: functional
[12] = Metabolic stability in mouse liver microsomes assessed as half life; assay type: ADME, Microsome
hERG (KCNH2) = hERG (KCNH2) (Homo sapiens, UniProt Q12809); assay: Inhibition of hERG cardiac ion channel at 200 uM relative to control; assay type: toxicity; in short: as §1
Neisseria gonorrhoeae [13] = assay: Antimicrobial activity against wild type Neisseria gonorrhoeae F strain incubated for 20 to 24 hrs by CLSI protocol based broth microdilution method; assay type: functional; details: time 20-24 hrs
Neisseria gonorrhoeae [14] = assay: Antimicrobial activity against wild type Neisseria gonorrhoeae P strain incubated for 20 to 24 hrs by CLSI protocol based broth microdilution method; assay type: functional; details: time 20-24 hrs
Neisseria gonorrhoeae [15] = assay: Antimicrobial activity against wild type Neisseria gonorrhoeae O strain incubated for 20 to 24 hrs by CLSI protocol based broth microdilution method; assay type: functional; details: time 20-24 hrs
Staphylococcus aureus [16] = assay: Antibacterial activity against Staphylococcus aureus ATCC 29213 by CLSI method; assay type: functional
Staphylococcus aureus [17] = assay: Antibacterial activity against Staphylococcus aureus 3527 by CLSI method; assay type: functional
[18] = Cytotoxicity activity against human K562 cells assessed as inhibition of cellular growth; assay type: toxicity, cell-based; in short: as §2
Neisseria gonorrhoeae [19] = assay: Antimicrobial activity against Neisseria gonorrhoeae L strain harbouring type 2 topoisomerase GyrA S91F,D95N and ParC D86N,S88P mutant incubated for 20 hrs by agar dilution method; assay type: functional
Neisseria gonorrhoeae [20] = assay: Antimicrobial activity against wild type Neisseria gonorrhoeae ATCC 49226 incubated for 20 hrs by agar dilution method; assay type: functional
[21] = Inhibition of Neisseria gonorrhoeae DNA gyrase supercoiling activity incubated for 25 min by ethidium bromide/bromophenol blue staining based agarose gel electrophoresis analysis
In short: (§3)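 The N. gonorrhoeae enzymes were assayed separately: supercoiling by DNA gyrase, and decatenation of kDNA by topoisomerase IV. Concentration–response data were collected over at least three independent experiments and summarized with standard deviation, and IC50 values were derived.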

Neisseria gonorrhoeae [22] = assay: Antimicrobial activity against Neisseria gonorrhoeae M strain harbouring type 2 topoisomerase GyrA S91F,D95G mutant incubated for 20 hrs by agar dilution method; assay type: functional
Neisseria gonorrhoeae [23] = assay: Antimicrobial activity against Neisseria gonorrhoeae G strain harbouring type 2 topoisomerase GyrA S91F and ParE G410V mutant incubated for 20 hrs by agar dilution method; assay type: functional
[24] = Inhibition of Neisseria gonorrhoeae DNA topoisomerase 4 decatenation activity using kDNA as substrate incubated for 10 to 20 min by ethidium bromide/bromophenol blue staining based agarose gel electrophoresis analysis; in short: as §3

Compound | MIC (Neisseria gonorrhoeae [1]) [mg/L] | MIC (Neisseria gonorrhoeae [2]) [mg/L] | MIC (Neisseria gonorrhoeae [3]) [mg/L] | MIC (Staphylococcus aureus [4]) [mg/L] | MIC (Staphylococcus aureus [5]) [mg/L] | IC50 [6] [µM] | Ratio IC50 (Staphylococcus aureus [7]) | MIC (Neisseria gonorrhoeae [8]) [mg/L] | IC50 (Topoisomerase IV) [µM] | MIC (Neisseria gonorrhoeae [9]) [mg/L] | IC50 [10] [µM] | IC50 (DNA gyrase) [µM] | MIC (Staphylococcus aureus [11]) [mg/L] | half-life [12] [h] | MIC (Neisseria gonorrhoeae [13]) [mg/L] | MIC (Neisseria gonorrhoeae [14]) [mg/L] | MIC (Neisseria gonorrhoeae [15]) [mg/L] | MIC (Staphylococcus aureus [16]) [mg/L] | MIC (Staphylococcus aureus [17]) [mg/L] | IC50 [18] [µM] | further results
O=c1ccc2ccc(F)c3c2n1CC3C[C@H]1OC[C@H](NCc2cc3c(nn2)OCCO3)CO1 (stereo partly specified) | 32 (≈ 70.4 µM) | 32 (≈ 70.4 µM) | 32 (≈ 70.4 µM) | > 8 | 1 (≈ 2.2 µM) | > 200 | 2.8 | > 32 | 9.7 | > 32 | 171 | 3.5 | 4 (≈ 8.8 µM) | 1.7 | 16 (≈ 35.2 µM) | 32 (≈ 70.4 µM) | 32 (≈ 70.4 µM) | 2 (≈ 4.4 µM) | 4 (≈ 8.8 µM) | 156 | inhibition at 200 µM (hERG (KCNH2)): 21%
O=c1ccc2ncc(F)c3c2n1CC3C[C@H]1OC[C@H](NCc2cc3c(nn2)OCCS3)CO1 (stereo partly specified) | 32 (≈ 67.9 µM) | 8 (≈ 17 µM) | 4 (≈ 8.48 µM) | > 8 | 2 (≈ 4.24 µM) | > 200 | 5.6 | > 32 | 10 | 32 (≈ 67.9 µM) | 197 | 1.8 | 4 (≈ 8.48 µM) | 1.88 | 8 (≈ 17 µM) | 32 (≈ 67.9 µM) | 32 (≈ 67.9 µM) | 2 (≈ 4.24 µM) | 4 (≈ 8.48 µM) | 98 | inhibition at 200 µM (hERG (KCNH2)): 23%
O=C1COc2ccc(CN[C@H]3CO[C@H](CC4Cn5c(=O)ccc6ccc(F)c4c65)OC3)nc2N1 (stereo partly specified) | 0.12 (≈ 0.257 µM) | 0.12 (≈ 0.257 µM) | ≤ 0.03 | 4 (≈ 8.58 µM) | 0.5 (≈ 1.07 µM) | 30 | 0.81 | 0.25 (≈ 0.536 µM) | 1.3 | 0.12 (≈ 0.257 µM) | 127 | 1.6 | 0.25 (≈ 0.536 µM) | 0.307 | 0.06 (≈ 0.129 µM) | 0.25 (≈ 0.536 µM) | 0.25 (≈ 0.536 µM) | 0.5 (≈ 1.07 µM) | 0.25 (≈ 0.536 µM) | 101 | –
O=C1COc2ccc(CN[C@H]3CO[C@H](CC4Cn5c(=O)ccc6ncc(F)c4c65)OC3)nc2N1 (stereo partly specified) | 1 (≈ 2.14 µM) | 1 (≈ 2.14 µM) | 0.5 (≈ 1.07 µM) | 8 (≈ 17.1 µM) | 2 (≈ 4.28 µM) | 97 | 0.33 | 2 (≈ 4.28 µM) | 1.4 | 1 (≈ 2.14 µM) | > 200 | 4.2 | 1 (≈ 2.14 µM) | 1.1 | 0.12 (≈ 0.257 µM) | 2 (≈ 4.28 µM) | 1 (≈ 2.14 µM) | 2 (≈ 4.28 µM) | 2 (≈ 4.28 µM) | > 200 | –
COc1ccc2ncc(F)c(C[C@H](O)[C@H]3OC[C@H](NCc4ccc5c(n4)NC(=O)CS5)CO3)c2n1 | ≤ 0.03 | ≤ 0.03 | ≤ 0.03 | – | – | – | – | ≤ 0.03 | – | ≤ 0.03 | – | – | – | – | ≤ 0.03 | ≤ 0.03 | ≤ 0.03 | – | – | – | MIC (Neisseria gonorrhoeae [19]): 1 mg/L (≈ 1.99 µM); MIC (Neisseria gonorrhoeae [20]): 0.25 mg/L (≈ 0.498 µM); IC50 [21]: 0.39 µM; MIC (Neisseria gonorrhoeae [22]): 0.5 mg/L (≈ 0.997 µM); MIC (Neisseria gonorrhoeae [23]): 1 mg/L (≈ 1.99 µM); IC50 [24]: 3.6 µM
O=c1ccc2ccc(F)c3c2n1CC3C[C@H]1OC[C@H](NCc2ccc3c(c2)OCCO3)CO1 (stereo partly specified) | 0.12 (≈ 0.265 µM) | ≤ 0.03 | ≤ 0.03 | 4 (≈ 8.84 µM) | 0.25 (≈ 0.553 µM) | 35 | 2.6 | 0.5 (≈ 1.11 µM) | 0.6 | 0.12 (≈ 0.265 µM) | 33.9 | 0.23 | 0.25 (≈ 0.553 µM) | 0.0543 | ≤ 0.03 | 0.25 (≈ 0.553 µM) | 0.25 (≈ 0.553 µM) | 0.125 (≈ 0.276 µM) | 0.25 (≈ 0.553 µM) | 29.1 | –
